Test results taken from article PMC4306518 (Journal of Medicinal Chemistry, 2014).
Like-named read-outs stand apart in the source and are kept apart here.

Experiments:
bsNOS [1] = biological target: T1, bsNOS (Bacillus subtilis, UniProt O34453); assay: Imidazole displacement assay, spectral binding constant
T1 sequence (O34453 1-363): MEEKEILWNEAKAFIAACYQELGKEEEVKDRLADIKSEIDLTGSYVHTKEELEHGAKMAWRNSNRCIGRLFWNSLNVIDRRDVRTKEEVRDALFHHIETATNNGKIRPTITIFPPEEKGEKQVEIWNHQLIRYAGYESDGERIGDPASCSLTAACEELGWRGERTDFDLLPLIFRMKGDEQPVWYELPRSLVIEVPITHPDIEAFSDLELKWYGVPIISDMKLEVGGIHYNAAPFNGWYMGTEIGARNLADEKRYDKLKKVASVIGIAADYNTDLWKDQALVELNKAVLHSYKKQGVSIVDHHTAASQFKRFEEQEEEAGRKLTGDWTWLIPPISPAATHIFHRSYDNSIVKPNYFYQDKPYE

B. subtilis = assay: Effect of acriflavine and NOS inhibitors on B. subtilis survival; type: cell-based, Bacillus subtilis
Procedure, shortened: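 WT (ATCC 23857) and Δnos B. subtilis grown separately to OD600 ≈ 1.0, diluted to OD600 0.6 in LB, then brought up in M9 minimal medium with or without test compound (500 μM final) and/or acriflavine (800 μM final). Treated 30 min at 30 °C, serially diluted in M9, plated on LB agar + 0.5% glucose, 37 °C overnight. CFU counted; % survival relative to untreated cells; ≥3 replicates, mean ± SEM, Student's t test.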

rat nNOS = rat nNOS (Rattus norvegicus, UniProt P29476); assay: Ki with mammalian NOS isoforms: nNOS; type: biochemical; conditions: 6 compared to 2
iNOS = iNOS (Homo sapiens, UniProt P35228); conditions: read-out: imidazole KD iNOS; used to calculate KS; cited from earlier work
bsNOS [2] = biological target: T1, bsNOS; conditions: read-out: imidazole KD bsNOS; used to calculate KS; cited from earlier work
[3] = KS bsNOS (+H4B), presence of 50 μM H4B
[4] = KS bsNOS (−H4B), absence of H4B

Chain of rat nNOS (P29476 whole entry, canonical isoform): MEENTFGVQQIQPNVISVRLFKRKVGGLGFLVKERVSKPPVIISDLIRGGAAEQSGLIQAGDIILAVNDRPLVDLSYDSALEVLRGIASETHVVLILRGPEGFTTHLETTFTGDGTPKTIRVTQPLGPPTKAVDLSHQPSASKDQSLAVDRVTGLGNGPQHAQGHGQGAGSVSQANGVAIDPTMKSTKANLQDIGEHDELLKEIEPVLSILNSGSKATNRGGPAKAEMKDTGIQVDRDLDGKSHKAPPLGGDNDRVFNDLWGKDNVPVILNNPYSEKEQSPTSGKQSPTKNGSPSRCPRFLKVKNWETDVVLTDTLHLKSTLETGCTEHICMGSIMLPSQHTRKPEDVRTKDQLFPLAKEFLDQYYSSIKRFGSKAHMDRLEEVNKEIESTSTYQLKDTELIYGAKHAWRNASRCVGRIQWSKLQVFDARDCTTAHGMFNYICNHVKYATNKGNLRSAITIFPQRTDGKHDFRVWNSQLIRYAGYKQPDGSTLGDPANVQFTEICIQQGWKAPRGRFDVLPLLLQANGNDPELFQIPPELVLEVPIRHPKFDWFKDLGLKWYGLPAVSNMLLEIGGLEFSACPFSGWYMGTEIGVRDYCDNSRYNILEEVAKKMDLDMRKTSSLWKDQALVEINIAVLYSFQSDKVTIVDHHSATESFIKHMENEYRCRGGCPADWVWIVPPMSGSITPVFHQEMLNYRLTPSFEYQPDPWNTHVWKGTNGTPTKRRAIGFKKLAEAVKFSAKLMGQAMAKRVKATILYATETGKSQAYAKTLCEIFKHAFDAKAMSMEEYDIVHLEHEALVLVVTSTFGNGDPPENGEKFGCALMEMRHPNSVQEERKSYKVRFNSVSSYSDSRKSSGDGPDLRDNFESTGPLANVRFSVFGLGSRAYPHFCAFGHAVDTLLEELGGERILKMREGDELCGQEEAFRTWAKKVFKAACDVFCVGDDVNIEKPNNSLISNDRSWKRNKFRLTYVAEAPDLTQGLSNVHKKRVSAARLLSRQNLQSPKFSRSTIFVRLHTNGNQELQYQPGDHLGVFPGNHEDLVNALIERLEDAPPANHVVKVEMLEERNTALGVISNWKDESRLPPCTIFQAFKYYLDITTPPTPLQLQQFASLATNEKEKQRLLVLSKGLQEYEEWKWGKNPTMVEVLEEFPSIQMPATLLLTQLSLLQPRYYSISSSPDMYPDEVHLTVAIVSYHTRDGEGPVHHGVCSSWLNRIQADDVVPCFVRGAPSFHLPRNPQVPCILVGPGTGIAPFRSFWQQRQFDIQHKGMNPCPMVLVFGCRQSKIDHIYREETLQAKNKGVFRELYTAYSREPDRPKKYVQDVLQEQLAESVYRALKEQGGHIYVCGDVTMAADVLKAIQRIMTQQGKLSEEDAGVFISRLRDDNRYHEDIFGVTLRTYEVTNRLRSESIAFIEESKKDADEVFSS
Chain of iNOS (P35228 74-504 limits assumed): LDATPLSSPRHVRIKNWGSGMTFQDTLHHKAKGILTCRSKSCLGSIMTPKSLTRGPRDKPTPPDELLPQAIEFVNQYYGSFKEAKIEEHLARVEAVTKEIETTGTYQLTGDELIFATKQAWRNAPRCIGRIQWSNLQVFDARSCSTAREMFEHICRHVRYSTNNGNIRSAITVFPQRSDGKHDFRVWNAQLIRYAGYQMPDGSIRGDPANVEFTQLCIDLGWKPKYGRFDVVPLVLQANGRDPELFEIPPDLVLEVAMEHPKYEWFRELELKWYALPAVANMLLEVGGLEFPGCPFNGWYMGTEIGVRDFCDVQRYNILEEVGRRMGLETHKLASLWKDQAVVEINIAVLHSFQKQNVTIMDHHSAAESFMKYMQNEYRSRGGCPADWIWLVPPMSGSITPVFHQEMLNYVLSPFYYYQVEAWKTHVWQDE

Kd (bsNOS [1]; [3]) [µM]	Kd (bsNOS [1]; [4]) [µM]	Compound	other results
1.9 ± 0.1	–	NC(=NCCCC(N)C(=O)O)NO [N-ω-hydroxy-L-arginine (L-NNA), N-ω-hydroxy-L-arginine, reference compound]	–
1.9 ± 0.1	0.91 ± 0.08	Cc1cc(N)nc(CCc2cc(N)cc(CCc3cc(C)cc(N)n3)c2)c1 [compound 1]	fold difference in binding (KS) to bsNOS in presence vs absence of H4B (bsNOS [1]; 50 μM H4B vs no H4B): 2 fold
47 ± 2	15 ± 3	Cc1cc(N)nc(CCc2cc(CN)cc(CCc3cc(C)cc(N)n3)c2)c1 [compound 2]	bacterial growth inhibition (in words) (B. subtilis; B. subtilis): good inhibitor of bacterial growth
19 ± 1	16 ± 1	Cc1cc(N)nc(CCc2cc(CCCN)cc(CCc3cc(C)cc(N)n3)c2)c1 [compound 3]	–
19 ± 2	12 ± 1	CNc1cc(C)cc(CCc2cc(C#N)cc(CCc3cc(C)cc(N)n3)c2)n1 [compound 4, 3-(2-(6-Amino-4-methylpyridin-2-yl)ethyl)-5-(2-(4-methyl-6-(methylamino)pyridin-2-yl)ethyl)benzonitrile]	–
–	–	c1c[nH]cn1 [imidazole]	Kd (iNOS): 158 µM; Kd (bsNOS [2]): 384 µM
–	–	acriflavine [reference compound]	bacterial growth, % of control (B. subtilis; ACR alone (800 μM), 30 min): 23%

Compound	Kd (bsNOS [1]; [3]) [µM]	Kd (bsNOS [1]; [4]) [µM]	other results
Cc1cc(N)nc(CCc2cc(CN)cc(CCc3ccc4cc[nH]c4n3)c2)c1 [compound 6, 6-(3-(2-(1H-Pyrrolo[2,3-b]pyridin-6-yl)ethyl)-5-(aminomethyl)phenethyl)-4-methylpyridin-2-amine]	12 ± 4	10 ± 2	fold decrease of potency toward nNOS compared to 2 (rat nNOS): > 4 fold
